According to ChEMBL document CHEMBL3046679, “Design, synthesis, and biological activities of arylmethylamine substituted chlorotriazine and methylthiotriazine compounds” (J Agric Food Chem, 2011):
The source made the active and inactive calls. No cut-off for these calls is given here.

Experiments:
Zymoseptoria tritici = test: Fungicidal activity against Zymoseptoria tritici assessed as inhibition of mycelia growth at 100 ppm; assay type: functional, organism-based
Pythium dissimile = test: Fungicidal activity against Pythium dissimile assessed as inhibition of mycelia growth at 2 ppm; assay type: functional, organism-based
Method in brief: (§1)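 Mycelial growth test in 96-well plates: compound incorporated into artificial growth medium at 2 ppm, two replicates per rate. Each well scored 99 for complete, 55 for partial or 0 for no inhibition. Values are the mean across replicates; azoxystrobin and prochloraz used as positive controls.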

Amaranthus retroflexus [1] = test: Herbicidal activity against Amaranthus retroflexus assessed as growth inhibition at 1 kg/ha preemergence treatment by glasshouse test; assay type: functional; conditions: pre-emergence, read-out: GI
Method in brief: (§2)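 Glasshouse screen with pre- or postemergence application at 1.0 kg/ha. Result given as percent inhibition of plant growth; norflurazon and glyphosate used as controls.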

Stellaria media [2] = test: Herbicidal activity against Stellaria media assessed as growth inhibition at 1 kg/ha postemergence treatment by glasshouse test; assay type: functional; conditions: post-emergence, read-out: GI; method in brief: as §2
Aphididae = test: Insecticidal activity against Aphididae (aphids) assessed as mortality at 1000 ppm by leaf-disk assay; assay type: functional, organism-based
Method in brief: (§3)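 Leaf-disk assay at 1000 ppm, three replicates. Plates kept 5–9 days in controlled-environment cabinets. Mortality judged against untreated wells: 99 for significant mortality, 0 otherwise. Values are the mean of three; thiamethoxam and indoxacarb used as positive controls.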

Lolium perenne [3] = test: Herbicidal activity against Lolium perenne (perennial ryegrass) assessed as growth inhibition at 1 kg/ha postemergence treatment by glasshouse test; assay type: functional; conditions: post-emergence, read-out: GI; method in brief: as §2
Stellaria media [4] = test: Herbicidal activity against Stellaria media assessed as growth inhibition at 1 kg/ha preemergence treatment by glasshouse test; assay type: functional; conditions: pre-emergence, read-out: GI; method in brief: as §2
Echinochloa crus-galli [5] = test: Herbicidal activity against Echinochloa crus-galli (barnyard grass) at 1.5 kg/ha preemergence treatment measured after 10 days by glasshouse test; assay type: functional; conditions: pre-emergence, 240 h
Method in brief: (§4)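 Glasshouse pre/postemergence test, each treatment in triplicate. Above-ground fresh weight measured 10 days after treatment. Result expressed as percent inhibition versus control, from 0 (no control) to 100 (complete control); glyphosate used as positive control.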

Fusarium graminearum = test: Fungicidal activity against Fusarium graminearum assessed as inhibition of mycelia growth at 2 ppm; assay type: functional, organism-based; method in brief: as §1
Digitaria sanguinalis [6] = test: Herbicidal activity against Digitaria sanguinalis (hairy crabgrass) assessed as growth inhibition at 1 kg/ha postemergence treatment by glasshouse test; assay type: functional; conditions: post-emergence, read-out: GI; method in brief: as §2
Lolium perenne [7] = test: Herbicidal activity against Lolium perenne (perennial ryegrass) assessed as growth inhibition at 1 kg/ha preemergence treatment by glasshouse test; assay type: functional; conditions: pre-emergence, read-out: GI; method in brief: as §2
Poa annua = test: Herbicidal activity against Poa annua assessed as growth inhibition at 32 ppm by 96-well plate test; assay type: functional; conditions: read-out: GI
Method in brief: (§5)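 96-well plate herbicide screen: Arabidopsis thaliana at 10 ppm and Poa annua at 32 ppm, two replicates. Plates incubated seven days in a controlled-environment cabinet. Each replicate scored 0 (no visible effect) or 99 (herbicidal effect); values are the mean of the two. Atrazine used as reference.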

Brassica napus [8] = test: Herbicidal activity against Brassica napus (oilseed rape) at 1.5 kg/ha postemergence treatment measured after 10 days by glasshouse test; assay type: functional; conditions: post-emergence, 240 h; method in brief: as §4
Arabidopsis thaliana = test: Herbicidal activity against Arabidopsis thaliana assessed as growth inhibition at 10 ppm by 96-well plate test; assay type: functional; conditions: read-out: GI; method in brief: as §5
Phytophthora infestans = test: Fungicidal activity against Phytophthora infestans assessed as inhibition of mycelia growth at 200 ppm; assay type: functional, organism-based
Brassica napus [9] = test: Herbicidal activity against Brassica napus (oilseed rape) at 1.5 kg/ha preemergence treatment measured after 10 days by glasshouse test; assay type: functional; conditions: pre-emergence, 240 h; method in brief: as §4
Alternaria solani = test: Fungicidal activity against Alternaria solani assessed as inhibition of mycelia growth at 2 ppm; assay type: functional, organism-based; method in brief: as §1
Amaranthus retroflexus [10] = test: Herbicidal activity against Amaranthus retroflexus assessed as growth inhibition at 1 kg/ha postemergence treatment by glasshouse test; assay type: functional; conditions: post-emergence, read-out: GI; method in brief: as §2
Digitaria sanguinalis [11] = test: Herbicidal activity against Digitaria sanguinalis (hairy crabgrass) assessed as growth inhibition at 1 kg/ha preemergence treatment by glasshouse test; assay type: functional; conditions: pre-emergence, read-out: GI; method in brief: as §2
Heliothis virescens = test: Insecticidal activity against Lepidoptera Heliothis virescens (tobacco budworm) assessed as mortality at 1000 ppm by leaf-disk assay; assay type: functional, organism-based; method in brief: as §3
Echinochloa crus-galli [12] = test: Herbicidal activity against Echinochloa crus-galli (barnyard grass) at 1.5 kg/ha postemergence treatment measured after 10 days by glasshouse test; assay type: functional; conditions: post-emergence, 240 h; method in brief: as §4
Botrytis cinerea = test: Fungicidal activity against Botryotinia fuckeliana assessed as inhibition of mycelia growth at 2 ppm; assay type: functional, organism-based; method in brief: as §1

Compound | inhibition (Pythium dissimile) | inhibition of growth at 1000 g/ha (Amaranthus retroflexus [1]) | inhibition of growth at 1000 g/ha (Stellaria media [2]) | inhibition of growth at 1000 g/ha (Lolium perenne [3]) | inhibition of growth at 1000 g/ha (Stellaria media [4]) | inhibition at 1500 g/ha (Echinochloa crus-galli [5]) | inhibition (Fusarium graminearum) | inhibition of growth at 1000 g/ha (Digitaria sanguinalis [6]) | inhibition of growth at 1000 g/ha (Lolium perenne [7]) | inhibition of growth at 32 ppm (Poa annua) | inhibition at 1500 g/ha (Brassica napus [8]) | inhibition of growth at 10 ppm (Arabidopsis thaliana) | inhibition (Phytophthora infestans) | inhibition at 1500 g/ha (Brassica napus [9]) | inhibition (Alternaria solani) | inhibition of growth at 1000 g/ha (Amaranthus retroflexus [10]) | inhibition of growth at 1000 g/ha (Digitaria sanguinalis [11]) | mortality (Heliothis virescens) | inhibition at 1500 g/ha (Echinochloa crus-galli [12]) | also measured
CCNc1nc(NC(C)C)nc(SC)n1 [AMETRYNE] | inactive | 100% | 100% | 100% | 90% | 100% | inactive | 100% | 90% | 0% | 100% | 99% | inactive | 100% | inactive | 100% | 90% | inactive | 100% | inhibition (Zymoseptoria tritici): inactive; mortality (Aphididae): inactive
CSc1nc(NCc2cnc(Br)s2)nc(NC(C)C)n1 |  |  |  |  |  | 74.6% |  |  |  |  | 100% |  |  | 87.1% |  |  |  |  | 92% | 
CNc1cnn(-c2cccc(C(F)(F)F)c2)c(=O)c1Cl [NORFLURAZONE] |  |  |  |  |  |  |  |  |  | 99% |  | 99% |  |  |  |  |  |  |  | 
O=C(O)CNCP(=O)(O)O [GLYPHOSATE] |  | 90% | 80% | 80% | 0% |  |  | 90% | 0% |  |  |  |  |  |  | 90% | 0% |  |  | 
CC(C)Nc1nc(Cl)nc(NCc2cc(-c3ccccc3)no2)n1 | inactive |  |  |  |  | 4.3% | inactive |  |  |  | 42.4% |  | inactive | 20.1% | inactive |  |  | Active | 17.7% | mortality (Aphididae): inactive
CCNc1nc(Cl)nc(NC(C)C)n1 [ATRAZINE] | inactive | 100% | 100% | 100% | 90% | 100% | inactive | 70% | 80% | 0% | 100% | 99% | inactive | 100% | inactive | 100% | 0% | inactive | 100% | inhibition (Botrytis cinerea): inactive
CC(C)Nc1nc(Cl)nc(NCC2CCCO2)n1 (stereo not given) |  |  |  |  |  | 46.4% |  |  |  |  | 100% |  |  | 100% |  |  |  |  | 41.3% | 
CSc1nc(NCc2ccc(Cl)nc2)nc(NC(C)C)n1 | inactive | 100% | 100% | 50% | 90% | 88.6% | inactive | 90% | 10% | 0% | 100% | 99% | inactive | 100% | inactive | 70% | 0% | inactive | 88.6% | inhibition (Zymoseptoria tritici): inactive; inhibition (Botrytis cinerea): Active
